High-throughput results from PubChem.
TbHK1 inh: blocks Trypanosoma brucei hexokinase 1 activity; recombinant TbHK1, G6PDH-coupled NADH A340; AID 1430; actives 0.11% (n = 220,000); inhibition, % at 10 µM;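 active means inhibition of 50% or more in the single-dose primary screen; inactive means inhibition below 50%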
sdo1 growth: sdo1-depleted yeast growth rescue. S. cerevisiae sdo1-depleted JHY4D growth rescue, OD600 30 h; stronger effect = higher value; pdr5 snq2 efflux-pump mutant strain. z-score at 10 µM. actives 0.21% (n = 140,000);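 active means z-score above 3 at both the 24 hr and the 30 hr optical density reads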
BB579 growth dn: yeast BB579 growth reduction in restrictive medium | actives 0.51% (n = 140,000) | inhibition, % at 10 µM | S. cerevisiae BB579 growth, OD615, 48 h;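 active means inhibition above a set limit, 3 SD over the mean compound inhibition, cut at about 44% in these data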
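System: Saccharomyces cerevisiae DeaD strain BB579, replicative lifespan model yeast. Buffer or medium: restrictive glucose-based CSMM-D medium. Doses: one dose, 10 µM compound with 0.25% DMSO. Timing: 4 h preincubation and 48 h exposure at 30 °C. Detection: turbidity as optical density at 615 nm. Benchmarks: amphotericin B 10 µg/mL, positive.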
Yeast life ext: extends the lifespan of yeast. S. cerevisiae growth with nicotinamide, OD615; deaD strain in restrictive glucose medium. inhibition of the nicotinamide effect, % at 10 µM. actives 0.68% (n = 130,000);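 active means inhibition above a set limit, placed 3 SD over the median of all compounds, cut at about 26% in these data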
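Test system – modified budding yeast, DeaD strain · Compound – single dose 10 µM compound, 0.25% DMSO · Times – culture preincubation 4 h, compound exposure 48 h, both 30 °C · Detection – optical density (absorbance) at 615 nm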
RBBP9 inh: inhibitors of human serine hydrolase RBBP9 | recombinant RBBP9, FP-Rh probe fluorescence polarization | inhibition, % at 7.94 µM | actives 0.2% (n = 220,000) | AID 1515;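 active means inhibition above the campaign mean of all tested compounds plus 3 SD, cut at about 14% in these data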
Target sequence (O75884 whole entry, looked up): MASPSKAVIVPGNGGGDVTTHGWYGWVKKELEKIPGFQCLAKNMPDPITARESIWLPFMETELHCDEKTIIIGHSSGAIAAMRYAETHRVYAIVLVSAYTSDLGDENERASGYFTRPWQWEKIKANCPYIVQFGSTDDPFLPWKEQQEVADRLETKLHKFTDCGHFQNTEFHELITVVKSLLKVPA
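Controls: DMSO-treated enzyme wells and wells lacking RBBP9 | Material: RBBP9 protein | Technique: Fluorescence polarization | Replication: Single well per compound, no replicates | Buffer or medium: Tris-NaCl-Pluronic buffer, pH 8.0 | Timing: 30 min compound preincubation, 45 min probe labeling, 25 °C | Read-out basis: Percent inhibition from mP, scaled between DMSO and no-protein wells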
p47phox inh: blocks human p47phox regulatory protein of NADPH oxidases. inhibition, % at 24.7 µM. p47phox/p22phox peptide binding, fluorescence polarization, 2 h. AID 1274. P14598. actives 0.53% (n = 220,000);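 active means inhibition above about 30%, limit read from the data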
Hits are given with their value. This is a sample that favours compounds with a hit; in the whole collection about 1.6% have one here.

`C=CCNC(=O)/C(C#N)=C/c1ccccc1OCc1ccc(C(=O)OC)cc1` gave TbHK1 inh inactive, sdo1 growth inactive, BB579 growth dn inactive, Yeast life ext 34.9, RBBP9 inh inactive and p47phox inh inactive.
Screening COCCN(CCOC)C(=O)COC(=O)c1ccc(Cl)c(S(=O)(=O)N(C)c2ccccc2)c1 returned TbHK1 inh inactive, RBBP9 inh inactive and p47phox inh inactive.
Screening CCCCSc1nc(C)c(C(C)=O)cc1C#N returned TbHK1 inh inactive, sdo1 growth inactive, BB579 growth dn 50, Yeast life ext inactive, RBBP9 inh inactive and p47phox inh inactive.
Screening O=C(CN1C(=O)/C(=C/c2c(F)cccc2Cl)Oc2ccccc21)NCc1ccco1 returned TbHK1 inh inactive, RBBP9 inh inactive and p47phox inh inactive.
Screening COc1ccc(-c2ccc(-c3nc4c(c(=O)[nH]c(=O)n4Cc4ccccc4)n3C)o2)c([N+](=O)[O-])c1 returned TbHK1 inh inactive, sdo1 growth inactive, BB579 growth dn inactive, Yeast life ext inactive, RBBP9 inh inactive and p47phox inh 55.
For O=C(CCl)N1N=C(c2ccco2)CC1c1cccs1 (stereo not drawn) the results were TbHK1 inh inactive, sdo1 growth inactive, BB579 growth dn inactive, Yeast life ext inactive, RBBP9 inh inactive and p47phox inh inactive.
For CCc1nnc(N2C(=O)c3ccccc3C2(O)c2ccccc2)s1 (stereo not drawn) the results were TbHK1 inh inactive, RBBP9 inh inactive and p47phox inh inactive.
Screening Cn1c(N)c(C(=O)COC(=O)c2cc(C3CC3)nc3ccccc23)c(=O)n(Cc2ccccc2)c1=O returned TbHK1 inh inactive, sdo1 growth inactive, BB579 growth dn inactive, Yeast life ext inactive, RBBP9 inh inactive and p47phox inh inactive.
For CSc1nnc(C)c(=O)n1COC(=O)COc1ccc(Cl)cc1Cl the results were TbHK1 inh inactive, RBBP9 inh inactive and p47phox inh 48.0.
For CCOC(=O)C(=NCCCN(C)C)NNc1ccc(Br)cc1 the results were TbHK1 inh inactive, sdo1 growth inactive, BB579 growth dn 92, Yeast life ext inactive, RBBP9 inh inactive and p47phox inh inactive.
Screening Cn1cc(/C=N/NC(=O)c2cccc([N+](=O)[O-])c2)c2ccccc21 returned TbHK1 inh inactive, sdo1 growth inactive, BB579 growth dn inactive, Yeast life ext inactive, RBBP9 inh inactive and p47phox inh inactive.
`Cc1ccc2nc(=O)c(NNc3ccccc3)cnc2c1` gave TbHK1 inh inactive, sdo1 growth inactive, BB579 growth dn inactive, Yeast life ext inactive, RBBP9 inh inactive and p47phox inh inactive.
Screening Cc1ccc(C(=O)COC(=O)c2ccc3c(c2)C(=O)N(c2cccc4ncccc24)C3=O)cc1C returned TbHK1 inh inactive, sdo1 growth inactive, BB579 growth dn inactive, Yeast life ext inactive, RBBP9 inh inactive and p47phox inh 73.
Cc1ccc(C)c(N2CCN(C(=O)C34CC5CC(C3)CC(n3nnc(C)n3)(C5)C4)CC2)c1 was read as TbHK1 inh inactive, RBBP9 inh inactive and p47phox inh inactive.
For COC(=O)[C@H](CC(C)C)NC(=O)NCc1ccc(Cl)cc1 the results were TbHK1 inh inactive, RBBP9 inh inactive and p47phox inh inactive.
`COc1ccc([N+](=O)[O-])cc1-n1cnnn1` gave TbHK1 inh inactive, RBBP9 inh inactive and p47phox inh inactive.
Screening CCCOc1ccc(C(=O)NNC(=S)NC(=O)c2ccco2)cc1 returned TbHK1 inh inactive, RBBP9 inh inactive and p47phox inh inactive.
Screening O=[N+]([O-])c1ccc(Cl)cc1N1CCCCC1 returned TbHK1 inh inactive, RBBP9 inh inactive and p47phox inh inactive.
Screening Cc1nonc1NC(=O)CSc1nc(C2CCCCC2)nc2ccccc12 returned TbHK1 inh inactive, sdo1 growth inactive, BB579 growth dn inactive, Yeast life ext 61, RBBP9 inh inactive and p47phox inh inactive.
Screening COc1ccccc1C(=O)NNC(=S)NC(=O)c1ccco1 returned TbHK1 inh inactive, sdo1 growth inactive, BB579 growth dn 82, Yeast life ext inactive, RBBP9 inh inactive and p47phox inh inactive.
`COC(=O)c1ccc(S(=O)(=O)N2CCN(C(c3ccccc3)c3ccccc3)CC2)n1C` gave TbHK1 inh inactive, RBBP9 inh inactive and p47phox inh inactive.
